Converted amounts (≈) assume the structure as drawn.
What was measured:
Format in all cases: functional
[1] = Antimicrobial activity against Borrelia burgdorferi B31 after 72 hrs by colorimetric assay; conditions: Borreliella burgdorferi
Method in brief: (§1)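 Tested in microtiter trays preloaded with lyophilized antibiotics; clinical isolates were low-passage (10 to 20 passages). MIC was read by colorimetric assay after 72 h. MBC was defined as 100% killing in liquid medium at 72 h: aliquots from vials showing no growth were diluted 1:1,000 in BSK and checked for regrowth after 3 weeks of subculture. Values are medians of three independent experiments on separate days.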

Staphylococcus aureus = test: Antimicrobial activity against Staphylococcus aureus ATCC 29213 after 72 hrs by colorimetric assay; conditions: ATCC 29213, 72 h
Method in brief: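 Quality-control MIC followed the CLSI method with two changes: BSK medium was used, and the antibiotic-medium preparation was preincubated for 48 h before testing. Tests were run on three different days, and the MIC reported is the median of the three.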

Borrelia garinii [2] = test: Antimicrobial activity against Borrelia garinii isolate G1 after 72 hrs by colorimetric assay; conditions: Borreliella garinii, isolate G1, 72 h; method in brief: as §1
Borrelia spielmanii [3] = test: Antimicrobial activity against Borrelia spielmanii isolate PJes after 72 hrs by colorimetric assay; conditions: Borreliella spielmanii; method in brief: as §1
Borrelia afzelii [4] = test: Antimicrobial activity against Borrelia afzelii isolate G1039 after 72 hrs by colorimetric assay; conditions: Borreliella afzelii, isolate G1039, 72 h; method in brief: as §1
[5] = Antimicrobial activity against Borrelia spielmanii A14S after 72 hrs by colorimetric assay; conditions: Borreliella spielmanii
Method in brief: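 Low-passage isolates (10 to 20 passages) grown in BSK medium were tested in microtiter trays precoated with lyophilized antimicrobials. MIC was read colorimetrically after 72 h. Independent experiments were run on three different days, and the MIC reported is the median of the three.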

Borrelia spielmanii [6] = test: Antimicrobial activity against Borrelia spielmanii isolate PSig2 after 72 hrs by colorimetric assay; conditions: Borreliella spielmanii, isolate PSig2, 72 h; method in brief: as §1
Borrelia spielmanii [7] = test: Antimicrobial activity against Borrelia spielmanii isolate PAnz after 72 hrs by colorimetric assay; conditions: Borreliella spielmanii; method in brief: as §1
Borrelia afzelii [8] = test: Antimicrobial activity against Borrelia afzelii isolate G600 after 72 hrs by colorimetric assay; conditions: Borreliella afzelii, isolate G600, 72 h; method in brief: as §1
Borrelia spielmanii [9] = test: Antimicrobial activity against Borrelia spielmanii isolate PHap after 72 hrs by colorimetric assay; conditions: Borreliella spielmanii; method in brief: as §1
Borrelia spielmanii [10] = test: Antimicrobial activity against Borrelia spielmanii isolate PC-Eq17 after 72 hrs by colorimetric assay; conditions: Borreliella spielmanii, isolate PC-Eq17, 72 h; method in brief: as §1
Borrelia afzelii [11] = test: Antimicrobial activity against Borrelia afzelii isolate FEM1 after 72 hrs by colorimetric assay; conditions: Borreliella afzelii, isolate FEM1, 72 h; method in brief: as §1
Borrelia spielmanii [12] = test: Antimicrobial activity against Borrelia spielmanii isolate PMew after 72 hrs by colorimetric assay; conditions: Borreliella spielmanii; method in brief: as §1
Borrelia spielmanii [13] = test: Antimicrobial activity against Borrelia spielmanii isolate TIsar3 after 72 hrs by colorimetric assay; conditions: Borreliella spielmanii, isolate TIsar3, 72 h; method in brief: as §1
Borrelia spielmanii [14] = test: Antimicrobial activity against Borrelia spielmanii isolate TIsar2 after 72 hrs by colorimetric assay; conditions: Borreliella spielmanii, isolate TIsar2, 72 h; method in brief: as §1
Borrelia garinii [15] = test: Antimicrobial activity against Borrelia garinii isolate PSth after 72 hrs by colorimetric assay; conditions: Borreliella garinii; method in brief: as §1
Borrelia = test: Antimicrobial activity against Borrelia clinical isolate after 72 hrs by colorimetric assay; conditions: for MIC90: Borrelia, 72 h; method in brief: as §1
Borrelia garinii [16] = test: Antimicrobial activity against Borrelia garinii isolate M2094 after 72 hrs by colorimetric assay; conditions: Borreliella garinii, isolate M2094, 72 h; method in brief: as §1
Borrelia burgdorferi = test: Antimicrobial activity against Borrelia burgdorferi isolate LW2 after 72 hrs by colorimetric assay; conditions: Borreliella burgdorferi, isolate LW2, 72 h; method in brief: as §1
Borrelia spielmanii [17] = test: Antimicrobial activity against Borrelia spielmanii isolate PMai after 72 hrs by colorimetric assay; conditions: Borreliella spielmanii; method in brief: as §1

| Compound | MBC [1] [µg/mL] | MIC [1] [µg/mL] | MIC (Staphylococcus aureus) [µg/mL] | MBC (Borrelia garinii [2]) [µg/mL] | MIC (Borrelia garinii [2]) [µg/mL] | MBC (Borrelia spielmanii [3]) [µg/mL] | MIC (Borrelia spielmanii [3]) [µg/mL] | MBC (Borrelia afzelii [4]) [µg/mL] | MIC (Borrelia afzelii [4]) [µg/mL] | MBC [5] [µg/mL] | MIC [5] [µg/mL] | MBC (Borrelia spielmanii [6]) [µg/mL] | MIC (Borrelia spielmanii [6]) [µg/mL] | MBC (Borrelia spielmanii [7]) [µg/mL] | MIC (Borrelia spielmanii [7]) [µg/mL] | MBC (Borrelia afzelii [8]) [µg/mL] | MIC (Borrelia afzelii [8]) [µg/mL] | MBC (Borrelia spielmanii [9]) [µg/mL] | MIC (Borrelia spielmanii [9]) [µg/mL] | MBC (Borrelia spielmanii [10]) [µg/mL] | other results |
| --- | --- | --- | --- | --- | --- | --- | --- | --- | --- | --- | --- | --- | --- | --- | --- | --- | --- | --- | --- | --- | --- |
| CC[C@H]1OC(=O)[C@H](C)[C@@H](O[C@H]2C[C@@](C)(OC)[C@@H](O)[C@H](C)O2)[C@H](C)[C@@H](O[C@@H]2O[C@H](C)C[C@H](N(C)C)[C@H]2O)[C@](C)(OC)C[C@@H](C)C(=O)[C@H](C)[C@@H](O)[C@]1(C)O [CLARITHROMYCIN] | 2 (≈ 2.67 µM) | 0.0079 (≈ 0.0106 µM) | 0.063 (≈ 0.0842 µM) | 1 (≈ 1.34 µM) | 0.0019 (≈ 0.00254 µM) | 0.5 (≈ 0.668 µM) | 0.0039 (≈ 0.00521 µM) | 1 (≈ 1.34 µM) | 0.0039 (≈ 0.00521 µM) | 1 (≈ 1.34 µM) | 0.0039 (≈ 0.00521 µM) | 1 (≈ 1.34 µM) | 0.0019 (≈ 0.00254 µM) | 1 (≈ 1.34 µM) | 0.0019 (≈ 0.00254 µM) | 0.5 (≈ 0.668 µM) | 0.0079 (≈ 0.0106 µM) | 0.5 (≈ 0.668 µM) | 0.0019 (≈ 0.00254 µM) | 1 (≈ 1.34 µM) | MIC (Borrelia spielmanii [10]): 0.0019 µg/mL (≈ 0.00254 µM); MBC (Borrelia afzelii [11]): 1 µg/mL (≈ 1.34 µM); MIC (Borrelia afzelii [11]): 0.0039 µg/mL (≈ 0.00521 µM); MBC (Borrelia spielmanii [12]): 1 µg/mL (≈ 1.34 µM); MIC (Borrelia spielmanii [12]): 0.0079 µg/mL (≈ 0.0106 µM); MBC (Borrelia spielmanii [13]): 1 µg/mL (≈ 1.34 µM); MIC (Borrelia spielmanii [13]): 0.0079 µg/mL (≈ 0.0106 µM); MBC (Borrelia spielmanii [14]): 0.5 µg/mL (≈ 0.668 µM); MIC (Borrelia spielmanii [14]): 0.0079 µg/mL (≈ 0.0106 µM); MBC (Borrelia garinii [15]): 2 µg/mL (≈ 2.67 µM); MIC (Borrelia garinii [15]): 0.0079 µg/mL (≈ 0.0106 µM); MBC90 (Borrelia): 1 µg/mL (≈ 1.34 µM); MIC90 (Borrelia): 0.0079 µg/mL (≈ 0.0106 µM); MBC (Borrelia garinii [16]): 1 µg/mL (≈ 1.34 µM); MIC (Borrelia garinii [16]): 0.0039 µg/mL (≈ 0.00521 µM); MBC (Borrelia burgdorferi): 4 µg/mL (≈ 5.35 µM); MIC (Borrelia burgdorferi): 0.0039 µg/mL (≈ 0.00521 µM); MBC (Borrelia spielmanii [17]): 0.5 µg/mL (≈ 0.668 µM); MIC (Borrelia spielmanii [17]): 0.0019 µg/mL (≈ 0.00254 µM) |
| C[C@H]1c2cccc(O)c2C(=O)C2=C(O)[C@]3(O)C(=O)C(C(N)=O)=C(O)[C@@H](N(C)C)[C@@H]3[C@@H](O)[C@@H]21.O [DOXYCYCLINE] | 16 | 0.25 | 0.25 | 16 | 0.125 | 8 | 0.125 | 4 | 0.125 | 16 | 0.125 | 8 | 0.125 | 8 | 0.0625 | 2 | 0.25 | 16 | 0.0625 | 16 | MIC (Borrelia spielmanii [10]): 0.125 µg/mL; MBC (Borrelia afzelii [11]): 4 µg/mL; MIC (Borrelia afzelii [11]): 0.125 µg/mL; MBC (Borrelia spielmanii [12]): 16 µg/mL; MIC (Borrelia spielmanii [12]): 0.5 µg/mL; MBC (Borrelia spielmanii [13]): 8 µg/mL; MIC (Borrelia spielmanii [13]): 0.125 µg/mL; MBC (Borrelia spielmanii [14]): 16 µg/mL; MIC (Borrelia spielmanii [14]): 0.25 µg/mL; MBC (Borrelia garinii [15]): 32 µg/mL; MIC (Borrelia garinii [15]): 0.25 µg/mL; MBC90 (Borrelia): 16 µg/mL; MIC90 (Borrelia): 0.25 µg/mL; MBC (Borrelia garinii [16]): 16 µg/mL; MIC (Borrelia garinii [16]): 0.25 µg/mL; MBC (Borrelia burgdorferi): 32 µg/mL; MIC (Borrelia burgdorferi): 0.125 µg/mL; MBC (Borrelia spielmanii [17]): 8 µg/mL; MIC (Borrelia spielmanii [17]): 0.125 µg/mL |
| CC[C@H]1OC(=O)[C@H](C)[C@@H](O[C@H]2C[C@@](C)(OC)[C@@H](O)[C@H](C)O2)[C@H](C)[C@@H](O[C@@H]2O[C@H](C)C[C@H](N(C)C)[C@H]2O)[C@](C)(O)C[C@@H](C)C(=O)[C@H](C)[C@@H](O)[C@]1(C)O [ERYTHROMYCIN] | 4 (≈ 5.45 µM) | 0.0312 (≈ 0.0425 µM) | 0.25 (≈ 0.341 µM) | 4 (≈ 5.45 µM) | 0.0156 (≈ 0.0213 µM) | 1 (≈ 1.36 µM) | 0.0156 (≈ 0.0213 µM) | 2 (≈ 2.73 µM) | 0.0156 (≈ 0.0213 µM) | 2 (≈ 2.73 µM) | 0.0156 (≈ 0.0213 µM) | 2 (≈ 2.73 µM) | 0.0079 (≈ 0.0108 µM) | 2 (≈ 2.73 µM) | 0.0079 (≈ 0.0108 µM) | 2 (≈ 2.73 µM) | 0.0312 (≈ 0.0425 µM) | 2 (≈ 2.73 µM) | 0.0079 (≈ 0.0108 µM) | 4 (≈ 5.45 µM) | MIC (Borrelia spielmanii [10]): 0.0156 µg/mL (≈ 0.0213 µM); MBC (Borrelia afzelii [11]): 2 µg/mL (≈ 2.73 µM); MIC (Borrelia afzelii [11]): 0.0312 µg/mL (≈ 0.0425 µM); MBC (Borrelia spielmanii [12]): 2 µg/mL (≈ 2.73 µM); MIC (Borrelia spielmanii [12]): 0.0312 µg/mL (≈ 0.0425 µM); MBC (Borrelia spielmanii [13]): 2 µg/mL (≈ 2.73 µM); MIC (Borrelia spielmanii [13]): 0.0312 µg/mL (≈ 0.0425 µM); MBC (Borrelia spielmanii [14]): 1 µg/mL (≈ 1.36 µM); MIC (Borrelia spielmanii [14]): 0.0312 µg/mL (≈ 0.0425 µM); MBC (Borrelia garinii [15]): 4 µg/mL (≈ 5.45 µM); MIC (Borrelia garinii [15]): 0.0312 µg/mL (≈ 0.0425 µM); MBC90 (Borrelia): 4 µg/mL (≈ 5.45 µM); MIC90 (Borrelia): 0.0312 µg/mL (≈ 0.0425 µM); MBC (Borrelia garinii [16]): 4 µg/mL (≈ 5.45 µM); MIC (Borrelia garinii [16]): 0.0312 µg/mL (≈ 0.0425 µM); MBC (Borrelia burgdorferi): 4 µg/mL (≈ 5.45 µM); MIC (Borrelia burgdorferi): 0.0312 µg/mL (≈ 0.0425 µM); MBC (Borrelia spielmanii [17]): 1 µg/mL (≈ 1.36 µM); MIC (Borrelia spielmanii [17]): 0.0079 µg/mL (≈ 0.0108 µM) |
